“Also recorded” adds a separate entry of the source. Blank lines part the entries; values can stand above or below the compound they belong to.
Assays:
[1] = test system: rats; assay: Fluoro-Jade C staining of rat brain; type: in vivo
[2] = test system: rats; assay: Behavioral convulsions, modified Racine scale; type: in vivo; conditions: rat
[3] = test system: hippocampal Schaffer collateral-CA1 (SC-CA1) synapse; assay: DHPG-induced LTD, fEPSP recordings at hippocampal SC-CA1 synapse; design: species or system rat; conditions: for fEPSP slope, % of baseline: measured 55 min after washout
[4] = test system: NMDAR currents in hippocampal CA1 pyramidal cells; assay: Whole-cell recordings of NMDA-evoked currents/responses in CA1 pyramidal cells; design: species or system rat; conditions: for effect on NMDA-evoked currents when added alone / effect on NMDAR currents in the presence of 3 μM DHPG: 5PAM523 20 μM, VU0409551 10 μM
[5] = biological target: mGlu5 in rat cortical astrocytes (Rattus norvegicus, UniProt P31424); assay: Glutamate-induced calcium mobilization in cultured rat cortical astrocytes; type: cell-based
[6] = test system: rats; assay: Amphetamine-induced hyperlocomotion; type: in vivo, rat
[7] = test system: hippocampal SC-CA1 synapse; assay: Theta burst stimulation-induced LTP at the SC-CA1 synapse; design: species or system rat; conditions: 1 μM VU0092273 for 20 min then threshold TBS, 35 min after stimulation
Outline: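 Threshold LTP was induced with one theta-burst train: nine bursts of four pulses at 100 Hz, 230 ms interburst interval. fEPSP slope was quantified 35 min after TBS.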

[8] = Satellite PK for Fluoro-Jade studies, repeat oral dosing; type: in vivo; conditions: rat, 120 mg/kg p.o. once-daily for 4 days, 75% PEG 400 in water
Outline: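 Non-fasted male Sprague Dawley rats received 120 mg/kg orally once daily for 4 days in aqueous PEG 400 vehicle. Serial blood samples were taken at 3, 7 and 24 hr post-dose on day 1 and day 4. Plasma concentrations were quantified by LC-MS/MS.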

[9] = biological target: T1, rat mGlu5 (Rattus norvegicus, UniProt P31424); assay: mGlu5-mediated ERK1/2 phosphorylation; type: cell-based
Outline: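 HEK293A cells stably expressing rat mGlu5 were used. Phosphorylated ERK1/2 was measured with an ALPHAScreen-based ERK Surefire assay, both with glutamate added and without added glutamate.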

[10] = In vitro fraction unbound in rat brain; type: in vitro ADME
[11] = test system: NMDAR-fEPSP at SC-CA1 synapse; assay: NMDAR-mediated fEPSPs at the SC-CA1 synapse; design: species or system rat
[12] = Biotransformation in rat hepatocytes; type: in vitro ADME; conditions: multiple oxidative pathways
[13] = biological target: T1, rat mGlu5; assay: Intracellular Ca2+ mobilization in HEK293A cells stably expressing rat mGlu5; type: cell-based; conditions: calcium mobilization
Outline: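 Stably transfected HEK293A cells expressing rat mGlu5. Test compound added first (30 μM in representative traces), then EC20 and EC80 concentrations of glutamate added in sequence; intracellular calcium mobilization traces recorded.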

[14] = test system: mGlu1,2,3,4,6,7,8; assay: mGlu subtype selectivity screening; type: cell-based, rat; conditions: 10 μM; shift of agonist concentration response curve
Outline: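 Selectivity across mGlu subtypes: mGlu1 was tested by calcium flux in HEK293 cells stably expressing rat mGlu1. mGlu2, 3, 4, 6, 7 and 8 were each tested by thallium flux through GIRK channels in HEK-293-GIRK cells expressing that subtype.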

[15] = test system: male Lister-hooded rats; assay: Delayed non-matching to position; type: in vivo; conditions: Lister-hooded rat, 10-60 mg/kg
Outline: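 Male Lister-hooded rats (350-450 g), trained to stable accurate performance, received vehicle or test compound (10-60 mg/kg) 60 min before testing. Delays were 1, 10, 20 and 30 sec, with 15 trials each (60 total) and a 45 min maximum per session. Read-outs were proportion of correct responses per delay and trials initiated.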

[16] = test system: rats; assay: Amphetamine-induced disruption of prepulse inhibition; type: in vivo; conditions: rat, 56.6 and 100 mg/kg, 30 min pretreatment
[17] = Rat pharmacokinetics, single intravenous administration; type: in vivo; conditions: i.v., 2.5 mg/kg
[18] = test system: rats; assay: Contextual fear conditioning; type: in vivo; conditions: rat, 0.3 - 10 mg/kg, 30 min pretreatment prior to conditioning
Outline: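 Male Sprague Dawley rats (275-300 g) were dosed orally in 20% β-cyclodextrin (3 ml/kg) 30 min before conditioning. In a chamber scented with 10% vanilla extract, they had 2 min habituation, then one 1 s, 0.5 mA shock-context pairing, and returned home after 45 sec. 24 hr later, freezing was scored blind over 2 min 45 sec in the same context without shock or drug.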

[19] = In vitro fraction unbound in rat plasma; type: in vitro ADME
[20] = Brain distribution in vivo after oral administration; conditions: rat, 1.5 hr after single p.o. 3, 10, 30, 100 mg/kg
[21] = biological target: T2, α2A adrenergic receptors (Homo sapiens, UniProt P08913); assay: Radioligand competition binding assay; conditions: read-out: IC50 at α2A adrenergic receptors
T2 sequence (P08913 1-465): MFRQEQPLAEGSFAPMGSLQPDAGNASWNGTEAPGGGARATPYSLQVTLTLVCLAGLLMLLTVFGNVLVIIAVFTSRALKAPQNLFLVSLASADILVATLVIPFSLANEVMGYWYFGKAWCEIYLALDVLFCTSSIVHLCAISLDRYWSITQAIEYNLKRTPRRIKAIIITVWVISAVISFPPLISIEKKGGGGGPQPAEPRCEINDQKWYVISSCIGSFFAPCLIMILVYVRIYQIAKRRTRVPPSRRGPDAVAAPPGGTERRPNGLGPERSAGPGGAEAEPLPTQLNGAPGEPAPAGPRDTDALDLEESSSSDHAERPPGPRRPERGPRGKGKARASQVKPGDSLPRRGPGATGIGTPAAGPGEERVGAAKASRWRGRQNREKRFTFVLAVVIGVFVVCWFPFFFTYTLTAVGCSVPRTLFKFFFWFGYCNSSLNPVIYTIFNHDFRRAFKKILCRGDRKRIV

[22] = test system: rats; assay: MK-801-induced hyperlocomotion; type: in vivo; conditions: rat, p.o.
Outline: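 Male Sprague Dawley rats in an open-field photobeam chamber received vehicle or test compound (10-100 mg/kg, oral, 20% β-cyclodextrin, 3 ml/kg) at t = 30, then MK-801 (0.2 mg/kg s.c. in saline) at t = 60 min. Activity was recorded 60 min more as beam breaks per 5-min bin. AUC from 60 to 120 min gave total ambulations; percent reversal was normalised to vehicle + MK-801; n = 10-12.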

[23] = test system: EPSCNMDA/EPSCAMPA at SC-CA1 synapses; conditions: 10 μM
[24] = Rat pharmacokinetics, single oral administration; type: in vivo; conditions: p.o., 3 mg/kg
[25] = test system: rats; assay: Sleep-wake electroencephalography; type: in vivo; conditions: rat, p.o., 10 mg/kg
[26] = test system: 66 other receptors and ion channels; assay: Radioligand competition binding panel; conditions: 10 μM
[27] = test system: rats; assay: Novel object recognition; type: in vivo; conditions: rat, 1-10 mg/kg, 30 min prior to exposure; significant at 3 and 10 mg/kg
[28] = operational model of allosterism, pERK1/2
[29] = rat, 3-100 mg/kg, 30 min pretreatment, amphetamine 1 mg/kg s.c.

T1 sequence (P31424 21-1203): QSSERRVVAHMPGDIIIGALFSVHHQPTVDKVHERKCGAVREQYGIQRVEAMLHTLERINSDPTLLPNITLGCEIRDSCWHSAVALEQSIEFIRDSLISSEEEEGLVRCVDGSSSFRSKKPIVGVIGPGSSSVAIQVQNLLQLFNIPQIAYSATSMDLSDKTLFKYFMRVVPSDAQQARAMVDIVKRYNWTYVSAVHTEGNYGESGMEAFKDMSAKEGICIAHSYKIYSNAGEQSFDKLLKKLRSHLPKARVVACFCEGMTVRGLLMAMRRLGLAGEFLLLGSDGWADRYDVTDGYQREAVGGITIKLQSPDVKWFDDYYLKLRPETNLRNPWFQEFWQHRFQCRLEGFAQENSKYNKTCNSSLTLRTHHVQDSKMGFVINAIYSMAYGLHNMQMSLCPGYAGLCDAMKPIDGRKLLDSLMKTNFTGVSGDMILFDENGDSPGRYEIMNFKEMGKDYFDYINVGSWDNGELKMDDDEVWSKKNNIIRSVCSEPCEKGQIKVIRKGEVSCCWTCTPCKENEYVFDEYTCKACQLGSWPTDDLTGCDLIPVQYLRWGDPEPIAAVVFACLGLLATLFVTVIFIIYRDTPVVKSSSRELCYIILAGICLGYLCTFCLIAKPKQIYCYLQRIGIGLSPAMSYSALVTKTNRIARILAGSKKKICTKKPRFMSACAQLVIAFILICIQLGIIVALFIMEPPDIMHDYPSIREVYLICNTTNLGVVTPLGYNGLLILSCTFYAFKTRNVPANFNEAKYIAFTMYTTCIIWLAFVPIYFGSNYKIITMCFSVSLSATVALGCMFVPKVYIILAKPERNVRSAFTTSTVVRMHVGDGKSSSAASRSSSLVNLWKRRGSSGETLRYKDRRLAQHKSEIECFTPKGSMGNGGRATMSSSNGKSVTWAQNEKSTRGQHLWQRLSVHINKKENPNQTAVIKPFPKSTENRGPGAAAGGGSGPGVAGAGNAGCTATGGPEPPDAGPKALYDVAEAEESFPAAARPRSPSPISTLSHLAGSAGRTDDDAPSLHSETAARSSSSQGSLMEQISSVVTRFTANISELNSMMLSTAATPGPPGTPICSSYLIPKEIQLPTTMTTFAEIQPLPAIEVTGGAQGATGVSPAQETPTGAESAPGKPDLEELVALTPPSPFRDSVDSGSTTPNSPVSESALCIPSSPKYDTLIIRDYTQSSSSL
Chain of mGlu5 in rat cortical astrocytes (P31424 21-1203): as above

SMILES: C[C@@H](NC(=O)c1ccc(C#Cc2cccc(F)c2)cn1)C(C)(C)O [VU0424465, reference compound]
FJC-positive neurons in the auditory cortex and adjacent cortical regions ([1]; rat, single dose 3 mg/kg i.p., 24 hr after dose): induced cell death | behavioral convulsions (Racine scale) ([2]; VU0424465 3 mg/kg): induced behavioral convulsions

SMILES: N[C@H](C(=O)O)c1cc(O)cc(O)c1 [DHPG, reference compound]
fEPSP slope, % of baseline ([3]; 25 μM DHPG for 10 min): 78.9% ± 5.7% | fEPSP slope, % of baseline ([3]; 75 μM DHPG for 10 min): 54.9% ± 5.3% | effect of DHPG on inward currents evoked by NMDA ([4]; voltage clamp, DHPG at different concentrations): concentration-dependent increase in inward currents

effect on VU0409551 potentiation of glutamate-induced calcium mobilization ([5]; MPEP 10 μM): blocked
SMILES: Cc1cccc(C#Cc2ccccc2)n1 [MPEP, 2-methyl-6-(phenylethynyl)-pyridine, reference compound]

SMILES: C[C@@H]1CC[C@H](c2noc(-c3ccc(F)cn3)n2)CN1C(=O)c1ccc(F)cc1 [5PAM523, reference compound]
behavioral convulsions (Racine scale) ([2]; 5PAM523 56.6 mg/kg): induced behavioral convulsions | effect on NMDA-evoked currents when added alone ([4]; voltage clamp): had no effect | effect on NMDAR currents in the presence of 3 μM DHPG ([4]; voltage clamp): potentiated

SMILES: Cc1nc(C#Cc2cccnc2)cs1 [MTEP, reference compound]
effect on reversal of AHL by VU0409551 ([6]; data not shown): blocked

SMILES: O=C(c1ccc(C#Cc2ccccc2)cc1)N1CCC(O)CC1 [VU0092273]
effect on fEPSP slope in response to threshold TBS [7]: significant potentiation

SMILES: O=C(c1ccc(F)cc1)N1CCc2nc(COc3ccccc3)oc2C1 [VU0409551]
AUC0-last day 1 [8]: 96 µM·h | AUC0-last day 4 [8]: 95 µM·h | pERK1/2 agonist activity ([9]; absence of added glutamate): increased pERK1/2 in the absence of added glutamate; also recorded: robust agonist activity | glutamate-induced phosphorylation of ERK1/2 ([9]; mGlu5-expressing cells): potentiated | agonist efficacy τB [9, 28]: 1.04 | cooperativity β with glutamate [9, 28]: 1.43 | brain to plasma partition coefficient (Kp) at unrestricted equilibrium ([fup]/[fubr]) ([10]; from in vitro fup and fubr): 1.8 | fraction unbound in rat brain (fubr) ([10]; in vitro): 0.04 | effect on NMDAR-fEPSP slope [11]: had no effect | turnover in rat hepatocytes [12]: moderate turnover | intrinsic agonist activity [13]: did not possess intrinsic agonist activity | maximum reversal of amphetamine-induced hyperlocomotion ([6]; rat, 3-100 mg/kg): 78.1% | ED50, reversal of amphetamine-induced hyperlocomotion [6, 29]: 5.9 mg/kg | MED, reversal of amphetamine-induced hyperlocomotion [6, 29]: 3 mg/kg | EC50 ([6]; read-out: in vivo EC50 for reversal of AHL, terminal (1.5 hr) unbound brain concentration, individual animal concentration-efficacy data from all dose groups): 0.097 µM | Emax for reversal of AHL ([6]; unbound brain concentration-efficacy analysis): 82% | effect at the other mGlu receptor subtypes [14]: no effect; also recorded: did not shift the agonist concentration response curve | total number of trials initiated ([15]; 60 min pretreatment): no change | proportion of correct responses at a 10 and 20 sec delay ([15]; 60 min pretreatment (60 mg/kg)): increased | amphetamine-induced disruptions in PPI [16]: reversed | clearance from plasma (CLp) [17]: 33 mL/min/kg | half-life (t1/2) [17]: 3.9 h | volume of distribution at steady-state (Vss) [17]: 9.6 L/kg | intrinsic agonist activity ([5]; cultured rat cortical astrocytes): no intrinsic agonist activity | maximum glutamate response ([5]; rat cortical astrocytes): 79.5% | acquisition of fear memory assessed 24 hr later [18]: significantly enhanced | fraction unbound in rat plasma (fup) [19]: 0.07 | fEPSP slope, % of baseline ([3]; 10 μM VU0409551 plus 25 μM DHPG): 43.7% ± 4.6% | effect on fEPSP slope when applied alone ([3]; VU0409551 alone, transient, returned to baseline within 10 min of washout): slight depression in the fEPSP slope | brain to plasma Kp [20]: 2.3 | unbound brain to plasma Kp (Kp,uu) [20]: 1.3 | IC50 [21]: 8.9 µM | minimal effective dose (MED), reversal of MK-801-induced hyperlocomotion ([22]; 10-100 mg/kg, 30 min pretreatment, MK-801 0.2 mg/kg s.c.): 10 mg/kg | maximum reversal of MK-801-induced hyperlocomotion ([22]; highest dose 100 mg/kg): 49.7% | FJC staining ([1]; 360 mg/kg, once daily for 1 month, unpublished findings): can induce FJC staining | FJC staining ([1]; rat, 120 mg/kg p.o. daily for four consecutive days, 24 hr after last dose): did not induce | effect on EPSCNMDA/EPSCAMPA ratio when applied alone [23]: had no effects | area-under-the-curve from 0-last (AUC0-last) [24]: 2.9 µM·h | oral bioavailability (%F) [24]: 63% | duration of decreased time asleep post-administration [25]: 2 h | behavioral convulsions ([2]; repeated once-daily 450 mg/kg over 14 days, data not shown): did not induce behavioral convulsions | activity at 66 other receptors and ion channels [26]: no activity | recognition memory in the novel object recognition task [27]: dose-dependent increase | effect on 3 μM DHPG-induced depolarization or increase in NMDAR response ([4]; current clamp): did not potentiate | effect on NMDA-evoked responses when applied alone ([4]; current clamp): had no effect | effect on NMDA-evoked currents when added alone ([4]; voltage clamp): had no effect | effect on NMDAR currents in the presence of 3 μM DHPG ([4]; voltage clamp): had no effect

Reference: article PMC4443790 (Neuron, 2015)
